These results are taken from ChEMBL document CHEMBL2417520, “Synthesis and biological evaluation of amino analogs of Ludartin: potent and selective cytotoxic agents” (Bioorg Med Chem Lett, 2013).

pIC50: −log10 of the molar value.

The test system of test [1] is PC-3. Put plainly: Ratio of ludartin IC50 to compound IC50 for human PC3 cells. The format is functional.
Test [2] deals with HCT-116. Put plainly: Cytotoxicity against human HCT116 cells assessed as cell growth inhibition after 48 hrs by sulphorhodamine B assay. As to conditions: HCT-116, 48 h. The format is functional, cell-based. The procedure, abridged:
(§1)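 Cells grown in RPMI-1640 with 10% FBS and penicillin/streptomycin at 37 °C under 5% CO2, then allowed to adhere overnight. Only analogs giving >50% inhibition at 50 µM were retested at 10–100 µM for 48 h. Cells were fixed with cold TCA and stained with 0.4% SRB in 1% acetic acid. Dye was solubilised in 10 mM Tris and read at 570 nm to give IC50.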
Background: Sulforhodamine B stains cellular protein and so reports cell mass.

For test [3], the system named is HCT-116. Put plainly: Cytotoxicity against human HCT116 cells assessed as cell growth inhibition at 50 uM after 48 hrs by sulphorhodamine B assay. It is filed as functional. The settings on record: HCT-116, 48 h, read-out: GI. The procedure, abridged: (§2)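 Single-concentration screen of analogs at 50 µM for 48 h on overnight-adhered cells maintained in RPMI-1640/10% FBS at 37 °C, 5% CO2. Cells were fixed with ice-cold TCA (60 min) and stained 30 min with 0.4% SRB in 1% acetic acid. Bound dye was dissolved in 10 mM Tris and OD read at 570 nm, expressed as % growth inhibition.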

Test [4] concerns PC-3. Put plainly: Cytotoxicity against human PC3 cells assessed as cell growth inhibition after 48 hrs by sulphorhodamine B assay. The format is functional, cell-based. As to conditions: PC-3, 48 h. In short, it runs like this: as §1
For test [5], the system named is PC-3. Put plainly: Cytotoxicity against human PC3 cells assessed as cell growth inhibition at 50 uM after 48 hrs by sulphorhodamine B assay. The format is functional. The settings on record: PC-3, 48 h, read-out: GI. The procedure, abridged:
as §2

Test [6] has as its system THP-1. Put plainly: Cytotoxicity against human THP1 cells assessed as cell growth inhibition after 48 hrs by sulphorhodamine B assay. It is filed as functional, cell-based. The settings on record: THP-1, 48 h. In short, it runs like this: as §1
Test [7] concerns THP-1. Put plainly: Cytotoxicity against human THP1 cells assessed as cell growth inhibition at 50 uM after 48 hrs by sulphorhodamine B assay. It is filed as functional. The settings on record: THP-1, 48 h, read-out: GI. In short, it runs like this:
as §2

Test [8] deals with A549. Put plainly: Cytotoxicity against human A549 cells assessed as cell growth inhibition after 48 hrs by sulphorhodamine B assay. It is filed as functional, cell-based. The settings on record: A549, 48 h. In short, it runs like this: as §1
In test [9] the test system is A549. Put plainly: Cytotoxicity against human A549 cells assessed as cell growth inhibition at 50 uM after 48 hrs by sulphorhodamine B assay. It is filed as functional. As to conditions: A549, 48 h, read-out: GI. In short, it runs like this: as §2
The test system of test [10] is A549. Put plainly: Ratio of ludartin IC50 to compound IC50 for human A549 cells. The format is functional.

For the compound `CC1=C2C[C@H]3O[C@@]3(C)[C@@H]2[C@H]2OC(=O)[C@@H](Cn3ncc4ccc([N+](=O)[O-])cc43)[C@@H]2CC1`, in the test on PC-3 [1], the “Ratio IC50” value came to 3. In addition, the pIC50 in the test with HCT-116 [2] was 4.77; with PC-3 [4] it was 5.66; with THP-1 [6], 4.54; with A549 [8] it was 4.46. The inhibition of growth at 50 µM with HCT-116 [3] is 86%; in the test on PC-3 [5], 99%; in the test with THP-1 [7], 63%; with A549 [9], 84%.
As for `CC1=C2C[C@H]3O[C@@]3(C)[C@@H]2[C@H]2OC(=O)[C@@H](CN3CCCCC3)[C@@H]2CC1`, the pIC50 is 5.40 in the test on HCT-116 [2], 4.64 in the test on PC-3 [4], 5.41 in the test with THP-1 [6] and 4.77 with A549 [8]. Moreover, the inhibition of growth at 50 µM in the test on HCT-116 [3] is 90%; in the test on PC-3 [5] it was 85%; in the test on THP-1 [7], 93%; in the test on A549 [9] it was 87%.
For `CCN(CC)C[C@@H]1C(=O)O[C@H]2[C@H]1CCC(C)=C1C[C@H]3O[C@@]3(C)[C@@H]12`, the pIC50 in the test on HCT-116 [2] was 5.43; with PC-3 [4], 4.49; with THP-1 [6] it was 5.46; in the test with A549 [8], 4.66. In addition, the inhibition of growth at 50 µM stood at 95% in the test on HCT-116 [3], 56% in the test on PC-3 [5], 98% with THP-1 [7] and 73% with A549 [9].
`CC1=C2C[C@H]3O[C@@]3(C)[C@@H]2[C@H]2OC(=O)[C@@H](Cn3ncc4cc([N+](=O)[O-])ccc43)[C@@H]2CC1`: the “Ratio IC50” value in the test on A549 [10] amounted to 3. The pIC50 with HCT-116 [2] was 4.40; in the test on PC-3 [4], 4.47; in the test on THP-1 [6], 4.51; in the test on A549 [8], 5.59. The inhibition of growth at 50 µM in the test on HCT-116 [3] amounted to 57%; in the test on PC-3 [5], 52%; with THP-1 [7], 72%; in the test on A549 [9], 99%.
As for `C#CCNC[C@@H]1C(=O)O[C@H]2[C@H]1CCC(C)=C1C[C@H]3O[C@@]3(C)[C@@H]12`, the inhibition of growth at 50 µM in the test on HCT-116 [3] was 4%; with PC-3 [5], 33%; with THP-1 [7], 40%; in the test on A549 [9], 36%.
On to `C=C1C(=O)O[C@H]2[C@H]1CCC(C)=C1C[C@H]3O[C@@]3(C)[C@@H]12` [LUDARTIN], for which the negative-log IC50 (pIC50) was 5.16 in the test on HCT-116 [2], 5.12 with PC-3 [4], 5.51 with THP-1 [6] and 5.13 with A549 [8]. The inhibition of growth at 50 µM is 97% with HCT-116 [3], 97% in the test with PC-3 [5], 98% with THP-1 [7] and 97% in the test with A549 [9].
On to `CC1=C2C[C@H]3O[C@@]3(C)[C@@H]2[C@H]2OC(=O)[C@@H](CN3CCOCC3)[C@@H]2CC1`, for which the inhibition of growth at 50 µM in the test on HCT-116 [3] worked out at 58%; with PC-3 [5], 59%; in the test on THP-1 [7], 97%; in the test with A549 [9] it was 42%. In the test with THP-1 [6], the pIC50 is 5.55.
The matching figures for `CCNC[C@@H]1C(=O)O[C@H]2[C@H]1CCC(C)=C1C[C@H]3O[C@@]3(C)[C@@H]12`: 36%, 43%, 68%, 20% and 4.54.
`C=CCNC[C@@H]1C(=O)O[C@H]2[C@H]1CCC(C)=C1C[C@H]3O[C@@]3(C)[C@@H]12`: the inhibition of growth at 50 µM is 28% with HCT-116 [3], 16% in the test with PC-3 [5], 39% in the test on THP-1 [7] and 0% in the test on A549 [9].
`CCCNC[C@@H]1C(=O)O[C@H]2[C@H]1CCC(C)=C1C[C@H]3O[C@@]3(C)[C@@H]12`: the inhibition of growth at 50 µM with HCT-116 [3] is 2%; with PC-3 [5], 17%; in the test with THP-1 [7] it was 23%; in the test on A549 [9], 39%.
Turning to `CCCCNC[C@@H]1C(=O)O[C@H]2[C@H]1CCC(C)=C1C[C@H]3O[C@@]3(C)[C@@H]12`, the inhibition of growth at 50 µM was 4% with HCT-116 [3], 14% in the test with PC-3 [5], 28% with THP-1 [7] and 0% in the test with A549 [9].
As to `CC1=C2C[C@H]3O[C@@]3(C)[C@@H]2[C@H]2OC(=O)[C@@H](Cn3nc4ccccc4n3)[C@@H]2CC1`, the inhibition of growth at 50 µM with HCT-116 [3] was determined as 13%; in the test with PC-3 [5], 40%; with THP-1 [7] it was 15%; in the test on A549 [9], 25%.
On to `CC1=C2C[C@H]3O[C@@]3(C)[C@@H]2[C@H]2OC(=O)[C@@H](CNCc3ccc(F)cc3)[C@@H]2CC1`, for which the inhibition of growth at 50 µM in the test with HCT-116 [3] stood at 0%; with PC-3 [5], 64%; with THP-1 [7] it was 26%; in the test on A549 [9], 16%.
As for `CC1=C2C[C@H]3O[C@@]3(C)[C@@H]2[C@H]2OC(=O)[C@@H](CN3CCCC3)[C@@H]2CC1`, the inhibition of growth at 50 µM in the test with HCT-116 [3] is 15%; with PC-3 [5], 11%; in the test on THP-1 [7] it was 67%; in the test with A549 [9], 0%. Besides, the pIC50 in the test on THP-1 [6] was 4.59.
On to `CNC[C@@H]1C(=O)O[C@H]2[C@H]1CCC(C)=C1C[C@H]3O[C@@]3(C)[C@@H]12`, for which the inhibition of growth at 50 µM in the test with HCT-116 [3] worked out at 16%; in the test with PC-3 [5] it was 12%; with THP-1 [7] it was 25%; with A549 [9], 10%.
With `CC1=C2C[C@H]3O[C@@]3(C)[C@@H]2[C@H]2OC(=O)[C@@H](Cn3cncn3)[C@@H]2CC1`, the negative-log IC50 (pIC50) was 4.70 in the test with HCT-116 [2], 4.46 in the test on PC-3 [4], 4.82 with THP-1 [6] and 4.49 with A549 [8]. The inhibition of growth at 50 µM is 70% in the test on HCT-116 [3], 66% in the test with PC-3 [5], 83% in the test on THP-1 [7] and 69% with A549 [9].
For `CC1=C2C[C@H]3O[C@@]3(C)[C@@H]2[C@H]2OC(=O)[C@@H](Cn3ccnc3)[C@@H]2CC1`, the inhibition of growth at 50 µM was found to be 42% in the test on HCT-116 [3], 53% in the test with PC-3 [5], 36% with THP-1 [7] and 0% with A549 [9].
On to `CC1=C2C[C@H]3O[C@@]3(C)[C@@H]2[C@H]2OC(=O)[C@@H](Cn3cnc([N+](=O)[O-])c3)[C@@H]2CC1`, for which the inhibition of growth at 50 µM in the test on HCT-116 [3] was 30%; in the test on PC-3 [5], 15%; in the test on THP-1 [7], 32%; in the test on A549 [9] it was 0%.

Broadly, the pIC50 is −log10 of the IC50, conventionally taken in molar units.
